A selection: hits, their analogues and other compounds. The true share with any hit is near 4.1%.
MEKK2 mut-MEK5: signal of MEK5 binding to mutant human MEKK2 PB1 domain; percent response, % at 10 µM; bead flow cytometry, Alexa488-MEK5 binding to MEKK2 mutant; 0.35% of 290,000 active; in the data active = percent response above about 24%, passing the limit was not always enough
MEKK2 WT-MEK5: raises or lowers MEK5 binding to wildtype human MEKK2 PB1 domain; AID 1531; bead flow cytometry, Alexa488-MEK5 binding to MEKK2 WT; actives lie on both sides; binding response (% of control), % at 10 µM; 1.1% of 290,000 active; in the data active = binding response below about 67% or above about 130%
NS3 helicase inh: inhibitors of Hepatitis C virus NS3 helicase | NS3 helicase DNA unwinding, Cy5 molecular beacon fluorescence | inhibition, % at 10.9 µM | 0.56% of 290,000 active;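 active = inhibition above the mean of all tested compounds plus 3 SD, set per campaign, cut at about 35% in these data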;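 also: 0% = DMSO wells and 100% = thioflavine S control wells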
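System: HCV NS3 helicase fragment; control set: DMSO and thioflavine S; technique: Cy5 fluorescence at 0 and 60 min, beacon hairpin quenching; reagent: beacon DNA duplex substrate plus ATP; replicates: singlicate; schedule: 1 h reaction at 25 °C, ATP-initiated; medium: MOPS buffer pH 6.5 with MgCl2, DTT, Tween20, BSA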
FID counter: counter-screen for HCV NS3 helicase inhibitors: DNA intercalator displacement. DNA fluorescent intercalator displacement, fluorescence. inhibition, % at 7.9 µM. 0.17% of 290,000 active. AID 1845; in the data active = inhibition above about 37%;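 also: 0% = vehicle and 100% = reference compound; higher means more ethidium bromide displaced from hairpin DNA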
MEKK3 PB1 HTS: MEKK3-MEK5 PB1 interaction, increase or decrease; AID 1529; 1.4% of 290,000 active; bead-based flow cytometry, Alexa488-MEK5 binding to MEKK3; actives lie on both sides; 0 = blocked by unlabeled MEK5, 100 = vehicle; binding response (% of control), % at 10 µM; Q99759;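 active = binding response more than 3 SD above or below the average of its plate-row segment, actives on both sides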;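 also: Alexa488 bead fluorescence after subtracting the streptavidin-only scavenger bead signal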
Target sequence (Q99759 whole entry, looked up): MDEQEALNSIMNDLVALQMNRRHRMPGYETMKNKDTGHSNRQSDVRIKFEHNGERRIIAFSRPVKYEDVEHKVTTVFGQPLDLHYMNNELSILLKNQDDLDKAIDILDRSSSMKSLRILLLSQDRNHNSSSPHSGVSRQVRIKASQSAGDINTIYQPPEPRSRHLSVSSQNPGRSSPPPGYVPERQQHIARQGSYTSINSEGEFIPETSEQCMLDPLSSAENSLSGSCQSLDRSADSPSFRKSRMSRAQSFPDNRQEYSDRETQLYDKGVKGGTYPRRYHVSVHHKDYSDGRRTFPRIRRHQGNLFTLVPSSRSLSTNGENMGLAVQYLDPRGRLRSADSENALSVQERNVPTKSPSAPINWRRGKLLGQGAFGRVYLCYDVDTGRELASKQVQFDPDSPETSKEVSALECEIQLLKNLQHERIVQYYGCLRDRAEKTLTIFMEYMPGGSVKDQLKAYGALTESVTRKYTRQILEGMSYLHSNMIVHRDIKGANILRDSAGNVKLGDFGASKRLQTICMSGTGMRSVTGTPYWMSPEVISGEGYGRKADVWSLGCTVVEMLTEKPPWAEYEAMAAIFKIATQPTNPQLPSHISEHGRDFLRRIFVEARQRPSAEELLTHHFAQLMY
T cruzi inh: blocks replication of Trypanosoma cruzi | T. cruzi beta-gal in NIH3T3, luminescence, 90 h | inhibition, % (no concentration beside the values) | 1.4% of 300,000 active | AID 1885;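 active = mean inhibition across valid replicates above about 55%, limit read from the data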;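 also: signal also drops with host cell toxicity which is not excluded here; 0% = plate median of DMSO wells and 100% = zero luminescence signal; higher percent means less beta-gal luminescence so fewer parasites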
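compound dosing = single 50 nL compound addition per well in DMSO | material = NIH/3T3 host cells with β-galactosidase reporter T. cruzi | input = 5,000 host fibroblasts per well | timing = ≥90 h infection period, 3 h prior cell attachment | read-out basis = percent inhibition of parasite-derived β-gal signal | detection = GalScreen β-gal luminescence, detergent lysis, 60 min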
Starred values were filed as active, the others as inactive; nt = not tested or not shown; [ ] = another dose, or the depositor's remark.

SMILES	MEKK2 mut-MEK5	MEKK2 WT-MEK5	NS3 helicase inh	FID counter	MEKK3 PB1 HTS	T cruzi inh
Cc1c([N+](=O)[O-])cc(C(=O)Nc2ccc(Cc3ccncc3)cc2)cc1[N+](=O)[O-]	-2	97	-9	10	91	59*
CCCCC(O)(CCN1CCOCC1)c1ccc(Cl)cc1 (configuration not stated)	2	102	6	49*	99	-13
CCn1c(=O)cc(SCC(=O)N(C)Cc2ccccc2)c2ccccc21	3	109	8	-36	110	6
CCOc1ccccc1NC(=O)CCCn1cc([N+](=O)[O-])cn1	0	100	4	14	105	-1
O=C(COC(=O)c1cccnc1Cl)c1ccccc1	2	98	5	-4	98	-5
COc1ccccc1C(=O)Nc1ccnn1C1CCN(CCCC2CCCC2)CC1	4	103	-5	11	106	8
Cc1ccc(-c2csc(=Nc3cccnc3)n2CCCn2ccnc2)cc1C	-1	101	-61	12	95	64*
Cc1cc2ncn(/N=C/c3ccc([N+](=O)[O-])o3)c2cc1C	1	102	11	-1	99	60*
Cc1ccc(NC(=O)CSc2ccc(Br)cc2)cc1S(=O)(=O)N1CCOCC1	nt	nt	nt	nt	nt	14
CCOc1ccc(Nc2ccnc3cc(Cl)ccc23)cc1	26	130	-6	2	118	39
COc1cccc(NC(=O)Cn2c(=O)oc3ccccc32)c1	9	110	1	-2	114	-8
O=C(O)C1Cc2ccccc2CN1C(=O)CCl (configuration not stated)	0	98	2	2	88	5
COc1ccc(N2CCN(C(CNC(=O)C(C)C)c3ccc4c(c3)OCO4)CC2)cc1 (configuration not stated)	4	107	-5	-19	101	-24
O=[N+]([O-])c1ccc(SCc2ccncc2)nc1	1	99	-12	-3	102	-6
COCCN(C(=O)COC(=O)c1ccc(Cl)s1)c1c(N)n(Cc2ccccc2)c(=O)[nH]c1=O	nt	nt	nt	nt	nt	-5
O=C(COc1ccccc1)NC(Cc1c[nH]c2ccccc12)C(=O)O (configuration not stated)	-5	93	2	-13	96	-8
CCn1c(-c2ccccc2)c(C(=O)CCl)c2ccccc21	-14	81	-3	-22	96	61*
O=C(Nc1cccc(C(F)(F)F)c1)Nc1ccon1	3	105	-3	-5	104	7
CS(=O)(=O)c1ncc(Cl)c(C(=O)Nc2ccc(OC(F)F)cc2)n1	8	109	-5	5	108	55*
CN1CCc2nc(SCc3ccc(Cl)cc3)c(C#N)c(-c3cccs3)c2C1	28	129	-39	12	104	58*
O=C(c1ccco1)N(CCCN1CCOCC1)c1nc(-c2ccc(Cl)cc2)cs1	12	121	-54	2	103	67*
CCCN(CCC)CCCNC(=O)c1cc2cc3ccc(OC)cc3nc2o1	nt	nt	10	37*	nt	45
O=C(N/N=C/c1ccncc1)c1cccc(NC(=O)c2ccc(Cl)cc2)c1	-3	66	-10	-9	54*[inhibitor]	-7
Cc1ccc(S(=O)(=O)c2ccc([N+](=O)[O-])cn2)cc1	8	103	-15	0	105	67*
CCOC(=O)c1nc2cc3n(c(C)c-2c1C)C(C)C(C)=C3C (configuration not stated)	21	130	5	3	127*	nt
SMILES	MEKK2 mut-MEK5	MEKK2 WT-MEK5	NS3 helicase inh	FID counter	MEKK3 PB1 HTS	T cruzi inh
CCSc1ccc2cc(OC)ccc2[n+]1CC	-15	79	-17	7	83	55*
CCNC(=O)c1cc2c(=O)n3cccc(C)c3nc2n(CCc2ccccc2)c1=N	7	119	1	-3	120	33
O=C(NCCN1CCCC1)c1ccc(Cl)cc1	2	104	6	1	106	-8
O=C(Nc1nc(-c2ccccn2)cs1)c1ccc(Cl)s1	5	112	-11	-2	108	58*
N#Cc1c(N2CCCCC2)nc(N2CCCCC2)c2c1CCN(Cc1ccccc1)C2	5	108	-66	17	96	56*
N#C/C(C(=O)c1ccccc1)=C1/SC=C(N)N1c1ccccc1	-30	4.0*[inhibitor]	6	-5	2.0*[inhibitor]	nt
COc1cc(NC(=O)COc2cc3oc(=O)cc(C)c3cc2Cl)cc(OC)c1OC	-1	100	4	-37	103	9
COCCNC(=O)C(c1ccncc1)N(Cc1ccccc1)C(=O)Cn1nnc2ccccc21 (configuration not stated)	0	101	-9	-3	102	10
COc1ccc2[nH]c(=O)c(CN(Cc3ccccc3)C(=S)NCC3CCCO3)cc2c1 (configuration not stated)	-12	85	-2	2	98	22
N#C/C(=C\c1ccc([N+](=O)[O-])o1)C(=O)Nc1ccc(F)cc1	0	107	43*	-16	113	23
CN(CC1CCCN(CCc2cccc(C(F)(F)F)c2)C1)C(=O)c1ccco1 (configuration not stated)	1	100	-1	9	97	60*
Cc1ccc(CNC(=O)c2cc3c(s2)CS(=O)(=O)C3)cc1	-17	0.0*[inhibitor]	3	-8	2.0*[inhibitor]	9
CCOC(=O)Cc1csc(NC(=O)CSc2nnc(-c3ccc(OC)cc3)n2C)n1	1	96	-6	-16	101	70*
O=C1Cc2cc(NS(=O)(=O)c3ccc([N+](=O)[O-])cc3)cc3c2N1CCC3	nt	nt	nt	nt	nt	-2
CCN1CCN(C(=O)C2CCN(c3nnc(C)c4c(C)n(-c5ccc(C)cc5)nc34)CC2)CC1	-11	95	-8	43*	93	20
CN(C)CCCOC(=O)c1ccc(Cl)cc1Cl	0	98	-6	8	105	62*
Cc1ccc2nc3c(c(N)c2c1)CCN3c1ccccc1	-6	93	-4	15	78	28
Cc1cccn2c(=O)c3cc(C(=O)NC4CCCC4)c(=N)n(Cc4ccc(F)cc4)c3nc12	0	98	-42	13	99	36
Cc1cc(=O)oc2cc(OCC(=O)NC3CC(C)(C)NC(C)(C)C3)ccc12	-12	74	1	1	78*[inhibitor]	-3
CCCC(O)(c1ccc(CC)cc1)C(CN1CCOCC1)c1ccccc1 (configuration not stated)	-2	101	-23	-17	104	-4
CCCCCCn1c(=O)[nH]c2nc3cc(N)c(C)cc3nc2c1=O	1	102	45*	-4	103	nt
Cc1cc(C)n(-c2ccc(C(=O)N3CCC(CO)(Cc4ccccc4)CC3)cc2)n1	-9	89	-4	-29	97	4
